From ChEMBL document CHEMBL1134519, “Synthesis, nicotinic acetylcholine receptor binding, and antinociceptive properties of 2-exo-2-(2'-substituted 5'-pyridinyl)-7-azabicyclo[2.2.1]heptanes. Epibatidine analogues” (J Med Chem, 2001) come the findings set out here.

The species entered for assay [1] is Mus musculus. Description: Antinociception by tail-flick test in male ICR mice after intrathecal (i.t.) injection. Type of assay: functional. In outline:
(§1)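 Male ICR mice injected intrathecally, free-hand between L4 and L6 while unanesthetized. Tail-flick latency was read before treatment (control 2-4 s) and 5 min after injection, with a 10 s cutoff. The result was expressed as %MPE = [(test − control)/(10 − control)] × 100. There were 8-12 mice per dose and at least four doses, and ED50 with 95% CL came from unweighted least-squares linear regression.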
In general terms: In hot-plate and tail-flick tests a longer latency is read as antinociception.

Assay [2] in a line: Hill slope value of the compound.
Assay [3] concerns the target T1, Neuronal acetylcholine receptor; alpha4/beta2 (Rattus norvegicus, UniProt P09483+P12390). The experiment in a line: Inhibition of [3H]epibatidine binding at the nicotinic acetylcholine receptor alpha4-beta2 in male rat cerebral cortex. Type of assay: tissue-based.
Assay [4] addresses T1, Neuronal acetylcholine receptor; alpha4/beta2. Description: Non-specific binding in presence of 300 uM nicotine at nicotinic acetylcholine receptor alpha4-beta2 in rat cerebral cortex membranes. Type of assay: cell membranes, Membrane.
Assay [5] shares this target. The experiment in a line: Inhibition of [3H]-nicotine binding at the nicotinic acetylcholine receptor alpha4-beta2. It counts as protein-complex assay.
Assay [6] has as its system Mus musculus. Description: Antinociception by tail-flick test in male ICR mice after intrathecal (i.t.) injection, at 32.5 mg/kg. It counts as functional. In outline: as §1
Assay [7] concerns the target T1, Neuronal acetylcholine receptor; alpha4/beta2. Description: Inhibition of […] binding at the nicotinic acetylcholine receptor alpha4-beta2 in male rat cerebral cortex. Type of assay: tissue-based. In a few lines: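 Male rat cerebral cortex homogenate (3 mg wet weight) was incubated with 0.5 nM [3H]epibatidine and 10-12 test concentrations, in buffer at pH 7.4 with 1% DMSO final, for 4 h at room temperature. Nonspecific binding was defined with 300 µM (-)-nicotine. Samples were filtered on PEI-soaked GF/B and counted by scintillation. IC50 came from at least three independent experiments by nonlinear regression, and Ki by Cheng-Prusoff.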

Assay [8] deals with Mus musculus. The experiment in a line: Antinociception by tail-flick test in male ICR mice after intrathecal (i.t.) injection at 112 mg/kg. Type of assay: functional. In outline:
as §1

T1 sequence (P09483 whole entry): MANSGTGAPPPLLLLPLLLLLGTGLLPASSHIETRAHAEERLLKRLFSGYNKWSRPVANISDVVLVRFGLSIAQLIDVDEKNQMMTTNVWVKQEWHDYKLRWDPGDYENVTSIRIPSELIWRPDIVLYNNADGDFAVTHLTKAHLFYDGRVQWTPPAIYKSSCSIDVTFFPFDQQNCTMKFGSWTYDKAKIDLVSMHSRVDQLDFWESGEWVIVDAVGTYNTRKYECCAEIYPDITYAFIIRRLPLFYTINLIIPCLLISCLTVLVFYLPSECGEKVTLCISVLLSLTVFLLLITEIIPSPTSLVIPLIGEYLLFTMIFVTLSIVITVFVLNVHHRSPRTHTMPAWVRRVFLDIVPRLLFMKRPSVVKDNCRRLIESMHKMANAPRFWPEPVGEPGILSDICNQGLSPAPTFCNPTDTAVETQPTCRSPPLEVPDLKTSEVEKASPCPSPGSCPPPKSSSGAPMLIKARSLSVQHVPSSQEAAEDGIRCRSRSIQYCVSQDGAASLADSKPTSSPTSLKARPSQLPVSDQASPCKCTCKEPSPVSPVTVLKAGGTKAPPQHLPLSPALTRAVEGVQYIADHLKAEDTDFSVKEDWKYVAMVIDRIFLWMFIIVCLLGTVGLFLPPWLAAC
T1 sequence (P12390 whole entry): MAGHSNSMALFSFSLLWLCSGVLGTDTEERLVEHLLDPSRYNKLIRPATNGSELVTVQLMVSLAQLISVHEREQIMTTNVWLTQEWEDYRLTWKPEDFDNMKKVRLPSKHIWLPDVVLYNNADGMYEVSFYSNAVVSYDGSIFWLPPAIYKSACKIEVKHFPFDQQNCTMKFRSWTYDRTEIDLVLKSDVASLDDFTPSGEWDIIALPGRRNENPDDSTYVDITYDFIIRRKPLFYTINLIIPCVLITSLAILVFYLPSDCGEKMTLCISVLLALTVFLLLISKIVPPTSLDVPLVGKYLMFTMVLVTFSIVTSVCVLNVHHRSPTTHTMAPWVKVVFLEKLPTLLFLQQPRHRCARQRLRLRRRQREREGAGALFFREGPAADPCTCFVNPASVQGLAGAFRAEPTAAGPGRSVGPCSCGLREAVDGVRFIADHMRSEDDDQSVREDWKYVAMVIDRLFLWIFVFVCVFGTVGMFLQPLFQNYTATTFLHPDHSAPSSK

Usually Hill coefficient stands for a measure of the steepness of the concentration-response curve. `CN1CCC[C@H]1c1cccnc1` [NICOTINE] gave an ED50 in the assay listed under Mus musculus [1] of 74 nM mouse-1. Further, the Hill coefficient in assay [2] was 0.9.

One may read the Ki as the equilibrium dissociation constant of an inhibitor or competing ligand from its target. Regarding `Ic1ccc(C2CC3CCC2N3)cn1` (stereo not drawn), the Ki in assay [3] worked out at 0.07 nM; in assay [4], 0.48 nM.

In the assay listed under Mus musculus [1], `Oc1ccc(C2CC3CCC2N3)cn1` (stereo not drawn) gave an ED50 of 52.4 nM mouse-1. The compound also yielded a Hill coefficient in assay [2] of 1.

The compound `CN1CCCC1c1ccc(N)nc1` (stereo not drawn) had a Ki in assay [5] of 81 nM.

For `CN1CCCC1c1ccc(F)nc1` (stereo not drawn), the Ki in assay [5] was 1.03 nM.

One may read the inhibition in vivo as the relative decrease from the control value, in per cent. A high value points to a strong effect. In the assay with Mus musculus [6], `CN(C)c1ccc(C2CC3CCC2N3)cn1` (stereo not drawn) returned an inhibition in vivo at 32.5 mg/kg of 10%. In assay [2], this compound returned a Hill coefficient of 1.

As to `Clc1ccc([C@@H]2C[C@H]3CC[C@@H]2N3)cn1` [(+)-EPIBATIDINE], the ED50 in the assay listed under Mus musculus [1] worked out at 0.5 nM mouse-1.

Regarding `Clc1ccc([C@H]2C[C@@H]3CC[C@H]2N3)cn1` [(-)-EPIBATIDINE], the ED50 in the assay filed under Mus musculus [1] amounted to 0.6 nM mouse-1.

For `c1cncc(C2CC3CCC2N3)c1` (stereo not drawn) [DESCHLOROEPIBATIDINE], the Ki in assay [3] is 0.02 nM; in assay [4] it was 0.031 nM. In the assay filed under Mus musculus [1], this compound returned an ED50 of 0.2 nM mouse-1. Further, the Hill coefficient in assay [2] was 0.8.

The compound `CN1CCCC1c1ccc(Cl)nc1` (stereo not drawn) registered a Ki in assay [5] of 0.63 nM.

As for `Brc1ccc(C2CC3CCC2N3)cn1` (stereo not drawn), the affinity in assay [3] corresponds to a Ki of 0.023 nM. In the assay listed under Mus musculus [1], this compound displayed an ED50 of 0.33 nM mouse-1. The same compound displayed a Hill coefficient in assay [2] of 0.9.

`CN1CCCC1c1ccc(O)nc1` (stereo not drawn): the affinity in assay [5], expressed as Ki, was 1070 nM.

Regarding `O=c1ccc(C2CC3CCC2N3)c[nH]1` (stereo not drawn), in assay [7], the Ki was determined as 107 nM.

As for `CN1CCCC1c1ccc(Br)nc1` (stereo not drawn), the Ki in assay [5] amounted to 0.45 nM.

The compound `Nc1ccc(C2CC3CCC2N3)cn1` (stereo not drawn) came in with a Ki in assay [3] of 1.3 nM. In the assay with Mus musculus [8], this compound gave an inhibition in vivo at 112 mg/kg of 27%. This compound also displayed a Hill coefficient in assay [2] of 1.

On to `Fc1ccc(C2CC3CCC2N3)cn1` (stereo not drawn), for which the ED50 in the assay filed under Mus musculus [1] is listed as 0.31 nM mouse-1. In assay [2], this compound came in with a Hill coefficient of 0.9.
